Values after ≈ are worked out from the molar mass of the structure shown. Active and inactive are the calls of the source. The rule behind the calls is not given here.
Key:
CCRF-CEM [1] = assay: Inhibition of T4-lymphocytes (CEM cell line) infected with HIV-1.; format: functional, cell-based; conditions: Homo sapiens
HIV-1 = assay: Therapeutic index (TI) was measured as ratio of IC50 and EC50 (HIV-1); conditions: human immunodeficiency virus 1; read-out: TI50
[2] = system: Human immunodeficiency virus 1; assay: Inhibitory activity against HIV-1 in T4-lymphocytes (CEM cell line).; format: functional, organism-based; conditions: Human immunodeficiency virus 1, CCRF-CEM
CCRF-CEM [3] = assay: Inhibitory activity against T4-lymphocytes (CEM cell line) infected with HIV-1; active; format: functional, cell-based; conditions: Homo sapiens
[4] = Therapeutic index(TI) was measured as ratio of TD50 and MIC50 (Retrovirus); conditions: retroviridae
Murine leukemia virus [5] = assay: Inhibitory activity on moloney murine leukemia retrovirus.; format: functional
How it was run: (§1)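 SC-1 cells (3.5 × 10⁴ mL⁻¹) seeded in 5% FBS-MEM 1 day ahead. Compound dilutions added in triplicate, then 20-40 pfu Moloney virus per well, shaken at 0, 30 and 60 min. Incubated 5 days, 37 °C, 5% CO₂; viability checked for toxicity. Then UV 3 min, XC cells overlaid (2 × 10⁵ mL⁻¹), 4 days, 0.5% crystal violet stain, plaques counted. MIC₅₀ interpolated between two dilutions.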

CCRF-CEM [6] = assay: (§2) Inhibitory activity against T4-lymphocytes (CEM cell line) infected with HIV-1; moderate; format: functional, cell-based; conditions: Homo sapiens
[7] = system: Human immunodeficiency virus 1; assay: as §2; format: functional, organism-based; conditions: CCRF-CEM
CCRF-CEM [8] = assay: Inhibitory activity against T4-lymphocytes (CEM cell line) infected with HIV-1; inactive; format: functional, cell-based; conditions: Homo sapiens
Murine leukemia virus [9] = assay: Concentration inhibiting moloney murine leukemia retrovirus; format: functional; how it was run: as §1

Structure (SMILES)	EC50 [2]	Activity (CCRF-CEM [3])	TI [4]	TD50 (Murine leukemia virus [5])	further results
Cn1cc(NC(=O)c2cc(NC(=O)c3ccc(C(=O)Nc4cc(C(=O)Nc5cc(C(=O)NCCC(=N)N)n(C)c5)n(C)c4)cc3)cn2C)cc1C(=O)NCCC(=N)N	1.21 µM	Active	–	–	IC50 (CCRF-CEM [1]): 17.9 µM; selectivity ratio (HIV-1): 14.8
Cl.Cl.Cn1cc(NC(=O)c2cc(NC(=O)c3cc(NC(=O)/C=C/C(=O)Nc4cc(C(=O)Nc5cc(C(=O)Nc6cc(C(=O)NCCC(=N)N)n(C)c6)n(C)c5)n(C)c4)cn3C)cn2C)cc1C(=O)NCCC(=N)N	–	Active	625 TD50/MIC50	100 µg/mL	–
Cn1cc(NC(=O)c2cc(NC(=O)[C@H]3C[C@H]3C(=O)Nc3cc(C(=O)Nc4cc(C(=O)NCCC(=N)N)n(C)c4)n(C)c3)cn2C)cc1C(=O)NCCC(=N)N	42.5 µM	–	–	–	Activity (CCRF-CEM [6]): Moderate
Cn1cc(NC(=O)c2cc(NC(=O)/C=C/C(=O)Nc3cc(C(=O)Nc4cc(C(=O)NCCC(=N)N)n(C)c4)n(C)c3)cn2C)cc1C(=O)NCCC(=N)N	1.37 µM	Active	–	–	–
Cn1cc(NC(=O)c2cc(NC(=O)CCCCCCCCCCC(=O)Nc3cc(C(=O)Nc4cc(C(=O)NCCC(=N)N)n(C)c4)n(C)c3)cn2C)cc1C(=O)NCCC(=N)N	6.6 µM	–	–	–	Activity (CCRF-CEM [6]): Moderate; IC50 (CCRF-CEM [1]): 78 µM
Cn1cc(NC(=O)c2cc(NC(=O)[C@H]3CC[C@@H]3C(=O)Nc3cc(C(=O)Nc4cc(C(=O)NCCC(=N)N)n(C)c4)n(C)c3)cn2C)cc1C(=O)NCCC(=N)N	0.42 µM	Active	–	–	–
Cn1cc(NC(=O)c2cc(NC(=O)[C@@H]3CCC(N)=N3)c[nH]2)cc1C(=O)NCCC(=N)N	88 µM	–	–	–	Activity (CCRF-CEM [6]): Moderate; IC50 (CCRF-CEM [1]): 750 µM; selectivity ratio (HIV-1): 8.5
Cl.Cl.Cn1cc(NC(=O)c2cc(NC(=O)c3cc(NC(=O)[C@@H]4C5C=CC(C5)[C@H]4C(=O)Nc4cc(C(=O)Nc5cc(C(=O)Nc6cc(C(=O)NCCC(=N)N)n(C)c6)n(C)c5)n(C)c4)cn3C)cn2C)cc1C(=O)NCCC(=N)N	–	–	> 4.54 TD50/MIC50	>100 µg/mL	–
Cn1cc(NC(=O)c2cc(NC(=O)c3cc(NC(=O)CCCCCCCCC(=O)Nc4cc(C(=O)Nc5cc(C(=O)Nc6cc(C(=O)NCCC(=N)N)n(C)c6)n(C)c5)n(C)c4)cn3C)cn2C)cc1C(=O)NCCC(=N)N	–	–	–	–	Activity [7]: Moderate
Cn1cc(NC(=O)c2cc(NC(=O)CCCCCCC(=O)Nc3cc(C(=O)Nc4cc(C(=O)NCCC(=N)N)n(C)c4)n(C)c3)cn2C)cc1C(=O)NCCC(=N)N	–	–	–	–	Activity (CCRF-CEM [8]): inactive
Cc1cn([C@H]2C[C@H](N=[N+]=[N-])[C@@H](CO)O2)c(=O)[nH]c1=O [ZIDOVUDINE]	–	–	> 714000 TD50/MIC50	>100 µg/mL	MIC50 (Murine leukemia virus [9]): 0.0014 µg/mL (≈ 5.24 nM)
Cn1cc(NC(=O)c2cc(NC(=O)c3cc(NC(=O)CCCCCCCCCCCCCCCCCCCCCCC(=O)Nc4cc(C(=O)Nc5cc(C(=O)Nc6cc(C(=O)NCCC(=N)N)n(C)c6)n(C)c5)n(C)c4)cn3C)cn2C)cc1C(=O)NCCC(=N)N	–	–	–	–	IC50 (CCRF-CEM [1]): > 120 µM; Activity (CCRF-CEM [8]): inactive
Cn1cc(NC(=O)c2cc(NC(=O)CCCCCCCCCC(=O)Nc3cc(C(=O)Nc4cc(C(=O)NCCC(=N)N)n(C)c4)n(C)c3)cn2C)cc1C(=O)NCCC(=N)N	3.9 µM	–	–	–	Activity (CCRF-CEM [6]): Moderate; IC50 (CCRF-CEM [1]): 57 µM; selectivity ratio (HIV-1): 14.6
Cn1cc(NC(=O)c2cc(NC(=O)/C=C\C(=O)Nc3cc(C(=O)Nc4cc(C(=O)NCCC(=N)N)n(C)c4)n(C)c3)cn2C)cc1C(=O)NCCC(=N)N	0.35 µM	Active	–	–	–
Cn1cc(NC(=O)c2cc(NC(=O)CCCCCCCCC(=O)Nc3cc(C(=O)Nc4cc(C(=O)NCCC(=N)N)n(C)c4)n(C)c3)cn2C)cc1C(=O)NCCC(=N)N	–	–	–	–	Activity (CCRF-CEM [8]): inactive
Cl.Cl.Cn1cc(NC(=O)c2cc(NC(=O)c3cc(NC(=O)c4ccc(C(=O)Nc5cc(C(=O)Nc6cc(C(=O)Nc7cc(C(=O)NCCC(=N)N)n(C)c7)n(C)c6)n(C)c5)cc4)cn3C)cn2C)cc1C(=O)NCCC(=N)N	–	Active	> 25.13 TD50/MIC50	>100 µg/mL	–
Cl.Cl.Cn1cc(NC(=O)c2cc(NC(=O)c3cc(NC(=O)c4ccc(C(=O)Nc5cc(C(=O)Nc6cc(C(=O)Nc7cc(C(=O)NCCC(=N)N)n(C)c7)n(C)c6)n(C)c5)nc4)cn3C)cn2C)cc1C(=O)NCCC(=N)N	–	Active	> 6.28 TD50/MIC50	>100 µg/mL	–
Cl.Cl.Cl.Cn1cc(NC(=O)c2cc(NC(=O)c3cc(NC(=O)c4cc(C(=O)Nc5cc(C(=O)Nc6cc(C(=O)Nc7cc(C(=O)NCCC(=N)N)n(C)c7)n(C)c6)n(C)c5)cc(C(=O)Nc5cc(C(=O)Nc6cc(C(=O)Nc7cc(C(=O)NCCC(=N)N)n(C)c7)n(C)c6)n(C)c5)c4)cn3C)cn2C)cc1C(=O)NCCC(=N)N	–	–	> 1.6 TD50/MIC50	>100 µg/mL	MIC50 (Murine leukemia virus [9]): 62.8 µg/mL

From ChEMBL document CHEMBL1126301, “Anti-HIV-I activity of linked lexitropsins” (J Med Chem, 1992)
